# Only some compounds are listed: those with a hit (about 4.6% of all), similar ones and a draw of the others.
# ALR inh: inhibitors of human sulfhydryl oxidase ALR; AID 485317; actives 3.8% (n = 290,000); purified ALR, DTT oxidation, H2O2 HRP-luminol luminescence; inhibition, % (test concentration not listed); P55789;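 active means mean replicate inhibition above about 79%, with every replicate also reaching it, limit read from the data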
# Target sequence (P55789 whole entry, looked up): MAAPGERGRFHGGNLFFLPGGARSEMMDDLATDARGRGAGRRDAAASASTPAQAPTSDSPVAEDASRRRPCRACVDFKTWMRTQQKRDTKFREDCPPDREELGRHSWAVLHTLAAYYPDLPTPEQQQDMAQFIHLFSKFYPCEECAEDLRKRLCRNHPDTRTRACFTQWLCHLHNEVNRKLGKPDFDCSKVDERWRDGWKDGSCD
# Arr AP2 block: human beta-arrestin and AP2 interaction inhibition | FITC-arrestin peptide / GST-AP2 beads, flow cytometry; AP2 beta2 appendage carries R879A mutation | inhibition, % at 10 µM | actives 0.31% (n = 340,000) | AID 504490;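 active means inhibition above a set limit, near 3 SD of compounds lacking own fluorescence, cut at about 54% in these data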;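 further: plate controls were DMSO wells for no effect and 5 µM unlabelled arrestin peptide for full effect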
#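 System: GST-AP2 R879A bound to glutathione beads, E. coli-expressed. Also added: 50 nM FITC-arrestin peptide. Schedule: compound with beads 12 min RT, then probe 1 h RT. Signal: bead flow cytometry, FITC channel. Read-out basis: percent response.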
# NALP1 inh: blocks the NALP1 inflammasome reconstituted in yeast; S. cerevisiae NALP1/ASC/caspase-1 growth, X-gal OD620, 72 h; inhibition, % at 10 µM; actives 0.61% (n = 280,000); AID 2071; in the data active means inhibition mostly above about 24%, no sharp cut-off; inactive means mostly below about 32%
# Pemphigus Ab inh: human desmoglein-3 autoantibody binding inhibition; DSG3-coupled beads, scFv-anti-DSG3-GFP binding, flow cytometry; active compounds read low; binding (percent of control), % at 10 µM; actives 0.48% (n = 310,000); AID 588358;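 active means binding more than 3 SD below its plate's average and above zero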;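 further: hits lower antibody fragment binding to DSG3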
# NLRP3 yeast inh: NALP3 inhibition in yeast; inhibition, % at 10 µM; Yeast reconstituted NLRP3/ASC/caspase-1, beta-gal luminescence, 24 h; AID 2825; actives 0.39% (n = 330,000);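 active means inhibition of 50% or more; inactive means inhibition below 50%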;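 further: plate controls were induced DMSO wells for no effect and uninduced yeast grown without galactose for full effect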
# PolyA inh: yeast polyadenylation inhibition | activity score, % at 12 µM | actives 0.02% (n = 300,000) | AID 1875 | S. cerevisiae SKY197-pL101 polyadenylation reporter, beta-gal luminescence; efflux-impaired pdr1/pdr3 knockout yeast; score 100 = 6 SD above DMSO;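 active means lowest replicate activity score at least 50, where 100 means six control SD above control mean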;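 further: yeast exposed to compound for 9 h at 30 °C; higher score means more reporter readthrough which indicates perturbed polyadenylation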
# Arr-AP2 CP1: blocks beta-arrestin peptide binding to human AP2; actives 2% (n = 1,300); AID 504908; inhibition, % at 10 µM; shares compounds with Arr AP2 block; GST-AP2 beads, FITC arrestin peptide binding, flow cytometry; GST-fused beta2-adaptin appendage, R879A mutant;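 active means inhibition above a set limit, roughly 3 SD of non-fluorescent compound noise, cut at about 38% in these data; inactive means inhibition at or below that limit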;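 further: loss of bead fluorescence from 50 nM FITC arrestin peptide bound to appendage; 0% = negative control wells and 100% = excess unlabelled arrestin peptide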
# GST GSH counter: counter-screen for beta-arrestin AP2 inhibitors: GST-GSH bead binding | shares compounds with Arr AP2 block | GST-fluorescein binding to GSH beads, fluorescence | inhibition, % at 10 µM | actives 2% (n = 1,300);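 active means inhibition above 50%, about 3 SD of the inhibition seen with non-fluorescent compounds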;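 further: fluorescein maleimide labelled GST captured on 4 micron glutathione beads; higher means more loss of bead fluorescence from quenching or blocked binding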
# The depositor's hits bear a star; ? = inconclusive; . = no result shown.
SMILES,ALR inh,Arr AP2 block,NALP1 inh,Pemphigus Ab inh,NLRP3 yeast inh,PolyA inh,Arr-AP2 CP1,GST GSH counter
CC1CCN(S(=O)(=O)N2CCC(C(=O)O)CC2)CC1,-3.7,56.5*,17.1,97.2,7.3,12.9,19.6,-3.9
O=C(Nc1ccc(NC(=O)c2cccs2)cc1Cl)c1ccco1,2.4,27.4,19.4,83.8,37.8,24.9,.,.
CC12CCC3c4ccc(O)cc4CCC3C1CCC2=O (stereo unspecified),18.2,-1.8,.,92.1,40.4,.,.,.
Cc1ccc(NC(=O)C(=O)NCCCN2CC(C(=O)O)CC2=O)cc1 (stereo unspecified),-0.3,12.0,11.7,102.3,1.8,-17.0,.,.
COc1ccc(-c2nc(CS(=O)(=O)CC(=O)NCc3cccc(OC)c3OC)c(C)o2)cc1,-0.1,4.0,-2.0,77.9,-4.0,-5.7,.,.
CCOC(=O)c1c(N)sc2c(OCC)c(Br)ccc12,-16.4,-6.4,4.1,104.2,24.2,-14.0,.,.
CCC(C)N(C(=O)COC(=O)c1ccccc1SCC(=O)N1CCCC1)C1CCS(=O)(=O)C1 (stereo unspecified),4.9,54.4*,7.7,103.9,7.1,-5.7,7.8,-1.7
Cc1sc(NC(=O)CSc2ncn(-c3ccccc3)n2)nc1-c1ccccc1,-3.8,33.4,3.1,102.0,20.8,-17.3,.,.
C1CCN(c2nc(N3CCCCC3)nc(N3CCNCC3)n2)CC1,2.6,100.9*,5.8,97.9,19.8,-6.1,0.7,-1.3
O=C(NCc1cc([N+](=O)[O-])ccc1O)c1cccnc1Sc1ccccc1Cl,7.1,-4.4,0.5,109.8,14.6,-5.8,.,.
COc1ccc(NC(=O)CS(=O)CC(=O)Nc2ccc(-n3cnnn3)c(C)c2)cc1 (stereo unspecified),30.2,4.2,6.9,110.2,0.0,-4.6,.,.
CC1=CC(C)(C)N(C(=O)c2ccccc2)c2ccc(C)cc21,.,-2.0,4.5,105.1,2.4,-8.3,.,.
COc1ccccc1NS(=O)(=O)c1ccc(C)c(C(=O)NCC2(N(C)C)CCCCC2)c1,-2.0,6.4,.,.,16.7,.,2.7,-3.8
CC(OC(=O)COc1ccccc1)C(=O)NC1CCCC1 (stereo unspecified),-1.0,-1.7,.,.,26.0,.,.,.
Cc1cc(NC(=O)c2ccc(N3CCCC3)c([N+](=O)[O-])c2)no1,-2.5,97.6*,-0.5,82.0,6.1,4.6,-3.3,23.2
CC(OC(=O)C1CSC2(C)CCC(=O)N12)C(=O)Nc1ccc(F)cc1 (stereo unspecified),-4.2,-2.9,.,108.2,14.6,.,-11.8,-8.9
CC(=O)NCC1CCCN(c2nc3nonc3nc2N(C)Cc2ccccc2)C1 (stereo unspecified),.,59.3*,-9.0,127.6,5.9,8.3,-17.2,-6.0
Cn1c(Cl)c(/C=N/OC(=O)c2ccccc2Cl)c2ccccc21,-18.6,54.1*,27.6,106.8,29.9,-12.5,5.0,-3.8
CC(=O)Nc1cccc(-c2cnc(N)c(C(=O)c3cccnc3)n2)c1,-6.7,15.3,.,109.2,7.9,.,.,.
Cc1ccccc1OCC(=O)Nc1nnc(-c2ccco2)s1,-1.2,-12.1,21.4,112.8,14.8,-0.1,.,.
COc1cccc(C(=O)Nc2cc3c(cc2N2CCCC2)n(C)c(=O)n3C)c1,99.2*,11.8,18.0,92.2,12.2,5.9,1.0,-11.5
CN1C=CC=C/C1=C1\SC(=S)N(CC(=O)O)C1=O,55.2,12.6,-18.5,104.4,22.0,13.3,.,.
COc1cccc(CN2CC(C(=O)NCCCn3cccn3)CCC2=O)c1 (stereo unspecified),-3.4,-8.8,18.1,113.2,13.7,22.2,.,.
Cc1cccc(C)c1NS(=O)(=O)c1ccc(-c2cnc(C3CC3)o2)cc1,13.2,3.9,-4.3,99.7,13.8,-13.0,.,.
COc1cc(OC)c(OC)cc1CN(C)CC1CCCN(CCc2ccccc2F)C1 (stereo unspecified),.,12.0,15.0,114.2,31.7,-7.0,.,.
SMILES,ALR inh,Arr AP2 block,NALP1 inh,Pemphigus Ab inh,NLRP3 yeast inh,PolyA inh,Arr-AP2 CP1,GST GSH counter
CCn1c(=O)n(CC)c2cc(N3CCCC3)c(NC(=O)c3cccc(C)c3)cc21,?,63.7*,-9.8,104.0,9.7,-4.3,8.9,7.3
CCn1c(=O)n(CC)c2cc(N3CCCC3)c(NC(=O)c3cccc(Cl)c3)cc21,71.2,4.3,5.2,100.5,11.7,19.9,-6.7,-0.1
CCn1c(=O)n(CC(=O)Nc2cc(OC)c(OC)c(OC)c2)c(=O)c2ccccc21,-7.4,14.0,-2.4,100.3,11.9,8.2,-13.1,-4.0
CCCCSCc1ccc(C(=O)O)o1,-6.8,5.4,-103.2,114.4,6.5,-5.8,.,.
Cn1c(N)c(C(=O)COC(=O)CCC2CCCCC2)c(=O)n(C)c1=O,-0.7,55.4*,-15.3,95.2,-17.2,-20.4,1.8,5.7
CC1CC(C)CN(C(=O)c2ccc3nc[nH]c3c2)C1 (stereo unspecified),12.9,16.8,9.3,103.7,7.4,16.7,.,.
COc1ccccc1-n1c(C)nc2cc(C(=O)NCCN3CCOCC3)ccc21,-1.2,8.1,-3.3,84.4,28.6,30.2,.,.
O=C(/C=C/c1cccs1)Nc1ccc(S(=O)(=O)Nc2ncccn2)cc1,2.3,7.0,-1.1,84.7,-14.8,-9.0,.,.
CCN(CC(=O)Nc1ccc(NC(C)=O)cc1)C(=O)CSc1ncnc2sc(C)c(C)c12,43.8,12.6,.,100.8,7.6,-2.3,.,.
Cc1ccc(NC(=O)CNS(=O)(=O)c2ccc(F)cc2)cc1C,-21.5,55.3*,-6.6,109.2,7.9,8.0,-7.0,-4.7
CC(=O)c1ccccc1NC(=O)c1cc(S(=O)(=O)N2CCOCC2)ccc1N1CCCC1,.,-0.9,.,106.0,-5.9,.,1.4,-7.1
CC1(C)CC(NC(=O)c2cc(Cl)ccc2Cl)CC(C)(C)N1,-29.6,-11.4,17.4,97.3,16.5,1.3,.,.
COC(=O)CCCC1=CC2=C(c3ccccc3)C(=O)C(C)(OC(=O)C3CCCC3)C(=O)C2=CN1C(CO)CO (stereo unspecified),.,15.5,.,103.2,10.5,5.0,.,.
CCOc1ccc(NC(=O)CN(C)C(=O)c2ccccc2SCc2c(C)noc2C)cc1OCC,-4.5,2.5,.,?,5.5,-0.2,.,.
CC(C)(C)C(=O)NCc1ccc(C(=O)CSc2nnc(-c3ccncc3)n2C2CC2)s1,.,62.4*,.,101.8,20.5,.,-11.5,2.1
C=C(C)[C@@H]1CC[C@]2(C(=O)O)CC[C@]3(C)[C@H](CC[C@@H]4[C@@]5(C)CC[C@H](O)C(C)(C)[C@@H]5CC[C@]43C)[C@@H]12,-1.7,8.7,5.2,111.5,43.2,-2.1,.,.

# Source: PubChem BioAssay
